Key:
[1] = Inhibition of haemozoin formation using hemin chloride assessed as beta-hematin formation at 5 to 100 uM after 48 hrs; assay type: physicochemical
Procedure, shortened: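 Hemin chloride (4 mM in DMSO) was mixed with compound in DMSO at 100–5 µM, in triplicate. Water or DMSO served as controls. β-Hematin formation was started with 0.2 M acetate buffer, pH 4.4, and run for 48 h at 37 °C. The pellet was washed with DMSO, dissolved in 0.2 N NaOH, diluted 1:2 in 0.1 N NaOH and read at 405 nm, giving % inhibition of haemozoin formation.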

Plasmodium berghei [2] = experiment: Antimalarial activity against chloroquine susceptible Plasmodium berghei ANKA infected in Balb-C mouse assessed as reduction of parasitemia at 20 mg/kg, ip qd for 4 days by Giemsa staining (reference value: 65.20 +/- 2.58%); assay type: functional; set-up: scale not given: the % may be the effect or the level left
Plasmodium berghei [3] = experiment: Antimalarial activity against chloroquine susceptible Plasmodium berghei ANKA infected in Balb-C mouse assessed as host survival days at 20 mg/kg, ip qd for 4 days (reference value: 6.80 +/- 0.70 days); assay type: functional
Plasmodium berghei [4] = experiment: Antimalarial activity against chloroquine susceptible Plasmodium berghei ANKA infected in Balb-C mouse assessed as host survival days at 25 mg/kg, ip qd for 4 days (reference value: 6.80 +/- 0.70 days); assay type: functional
Plasmodium berghei [5] = experiment: Antimalarial activity against chloroquine susceptible Plasmodium berghei ANKA infected in Balb-C mouse assessed as reduction of parasitemia at 25 mg/kg, ip qd for 4 days by Giemsa staining (reference value: 65.20 +/- 2.58%); assay type: functional
Mus musculus = experiment: Toxicity in chloroquine susceptible Plasmodium berghei ANKA infected Balb-C mouse at 20 mg/kg, ip qd for 4 days; assay type: organism-based; details: in vivo, 96 h

Compound | inhibition (INH) [1] [%] | Activity (Plasmodium berghei [2]) [%] | Survival (Plasmodium berghei [3]) [days] | Survival (Plasmodium berghei [4]) [days] | Parasitemia (Plasmodium berghei [5]) [%] | Activity (Mus musculus)
Cl.Clc1ccc(-c2cc(Nc3ccnc4cc(Cl)ccc34)ccc2CN2CCOCC2)cc1 | 2.03 |  |  |  |  | 
Cl.Clc1ccc2c(Nc3ccc(CN4CCOCC4)c(-c4ccccc4)c3)ccnc2c1 | 98.04 | 6.5 | 23.2 |  |  | 
CCN(CC)CCCC(C)Nc1ccnc2cc(Cl)ccc12 (stereo unspecified) [CHLOROQUINE] | 98.57 |  |  | 29.4 | 0.6 | 
Cl.Clc1ccc2c(Nc3ccc(CN4CCCCC4)c(-c4ccccc4)c3)ccnc2c1 | 97.08 | 1.8 | 28.4 |  |  | Non-toxic
Cl.Clc1ccc(-c2cc(Nc3ccnc4cc(Cl)ccc34)ccc2CN2CCCCC2)cc1 | 97.21 | 7.3 | 26 |  |  | 
Cl.Clc1ccc2c(Nc3ccc(CN4CCCC4)c(-c4ccccc4)c3)ccnc2c1 | 98.49 | 2.1 | 28.6 |  |  | Non-toxic
Cl.Clc1ccc(-c2cc(Nc3ccnc4cc(Cl)ccc34)ccc2CN2CCCC2)cc1 | 97.25 | 2 | 27.3 |  |  | Non-toxic
CN1CCN(Cc2ccc(Nc3ccnc4cc(Cl)ccc34)cc2-c2ccc(Cl)cc2)CC1.Cl | 1.61 |  |  |  |  | 
CCN(CC)Cc1ccc(Nc2ccnc3cc(Cl)ccc23)cc1-c1ccccc1.Cl | 98.45 | 3.2 | 25.2 |  |  | 

From ChEMBL document CHEMBL3593186, “Synthesis, β-hematin inhibition studies and antimalarial evaluation of dehydroxy isotebuquine derivatives against Plasmodium berghei” (Bioorg Med Chem, 2015)
